# Calls of active or inactive are those of the source. No cut-off for these calls is given here.
# Columns and labels:
# [1] = target: T1, Transient receptor potential cation channel subfamily M member 2 (Homo sapiens, UniProt O94759); assay: Inhibition of human FLAG-tagged TRPM2 expressed in HEK293 cells assessed as reduction in ADPR-induced intracellular calcium flux at 5 uM measured within 60 mins by whole cell patch clamp electrophysiology method; type: cell-based
# Procedure, shortened: (§1)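 TRPM2-HEK293 cells incubated with the sPLA2 inhibitors in standard external Ringer's. Whole-cell currents were recorded within the first 60 min using K-glutamate pipette with 100 μM ADPR. Current at −80 mV was normalized to same-day controls, n = 3–17.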
# HEK293 [2] = assay: Cytotoxicity against HEK293 cells assessed as cell death at 25 to 50 uM measured for 1 hr; type: cell-based; details: human, hek293, 1 h
# [3] = target: T1, Transient receptor potential cation channel subfamily M member 2; assay: Inhibition of human FLAG-tagged TRPM2 expressed in HEK293 cells assessed as reduction in H2O2-induced intracellular calcium flux pretreated for 30 secs followed by H2O2 addition measured for 120 secs by […]; type: cell-based
# [4] = target: T1, Transient receptor potential cation channel subfamily M member 2; assay: Inhibition of human FLAG-tagged TRPM2 expressed in HEK293 cells assessed as reduction in ADPR-induced intracellular calcium flux at 20 uM measured within 60 mins by whole cell patch clamp electrophysiology method; type: cell-based
# Procedure, shortened: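 Tetracycline-induced HEK293 cells stably carrying FLAG-human TRPM2 were incubated with inhibitor in standard external Ringer's (pH 7.2). Whole-cell recordings were made during the first 60 min at 21–25 °C. Pipette: K-glutamate with unbuffered Ca2+ plus 100 μM ADPR. Ramps ran −100 to +100 mV over 50 ms at 0.5 Hz. Current was taken at −80 mV as % of same-day controls (n = 3–17).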
# [5] = target: T1, Transient receptor potential cation channel subfamily M member 2; assay: Inhibition of human TRPM2 expressed in HEK293 cells assessed as reduction in ADPR-induced intracellular calcium flux at 0 mV holding potential by whole cell patch clamp electrophysiology method; type: cell-based
# Procedure, shortened: (§2)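 Human FLAG-TRPM2 in HEK293 cells, induced with tetracycline for 6–9 h and incubated 30–60 min in external Ringer's (0.1–2 μM) before patching. Pipette was K-glutamate, Ca2+ buffered to 300 nM, with 100 μM ADPR. Ramps ran −100 to +100 mV from a 0 mV holding potential, 0.5 Hz.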
# [6] = target: T1, Transient receptor potential cation channel subfamily M member 2; assay: Inhibition of human FLAG-tagged TRPM2 expressed in HEK293 cells assessed as reduction in ADPR-induced intracellular calcium flux at 200 to 2000 nM measured after 60 mins by whole cell patch clamp electrophysiology method; type: cell-based
# Procedure, shortened: (§3)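 HEK293 cells stably carrying tetracycline-inducible FLAG-human TRPM2, induced 6–9 h, preincubated 30–60 min with compound in external Ringer's, 21–25 °C. Whole-cell patch clamp used K-glutamate pipette solution with 100 μM ADPR and Ca2+ buffered to 300 nM. Ramps from −100 to +100 mV over 50 ms at 0.5 Hz.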
# HEK293 [7] = assay: Cytotoxicity against HEK293 cells assessed as effect on cell viability at 2 uM; type: cell-based; details: human, hek293, 2 µM
# HEK293 [8] = assay: Cytotoxicity against HEK293 cells assessed as cell rounding at 2 uM; type: cell-based; details: human, hek293, 2 µM
# HEK293 [9] = assay: Cytotoxicity against HEK293 cells assessed as granule formation at 2 uM; type: cell-based; details: human, hek293, 2 µM
# HEK293 [10] = assay: Cytotoxicity against HEK293 cells assessed as cell blebbing at 2 uM; type: cell-based; details: human, hek293, 2 µM
# [11] = target: T1, Transient receptor potential cation channel subfamily M member 2; details: HEK293, 100 nM
# [12] = target: T1, Transient receptor potential cation channel subfamily M member 2; assay: Inhibition of human FLAG-tagged TRPM2 expressed in HEK293 cells assessed as reduction in ADPR-induced intracellular calcium flux at 1 uM measured within 60 mins by whole cell patch clamp electrophysiology method; type: cell-based; procedure, shortened: as §1
# HEK293 [13] = assay: Cytotoxicity against HEK293 cells assessed as cell death at 5 to 10 uM measured for 1 hr; type: cell-based; details: human, hek293, 1 h
# [14] = target: T1, Transient receptor potential cation channel subfamily M member 2; assay: Inhibition of human FLAG-tagged TRPM2 expressed in HEK293 cells assessed as reduction in ADPR-induced intracellular calcium flux after 30 to 60 mins by whole cell patch clamp electrophysiology method; type: cell-based; procedure, shortened: as §2
# [15] = target: T1, Transient receptor potential cation channel subfamily M member 2; assay: Inhibition of human FLAG-tagged TRPM2 expressed in HEK293 cells assessed as reduction in ADPR-induced intracellular calcium flux at 2 uM by whole cell patch clamp electrophysiology method; type: cell-based; details: TDE = time-dependent effect
# [16] = target: T1, Transient receptor potential cation channel subfamily M member 2; assay: Inhibition of human FLAG-tagged TRPM2 expressed in HEK293 cells assessed as reduction in ADPR-induced intracellular calcium flux at 2 uM treated for 6 hrs followed by compound washout measured within 5 mins by whole cell patch clamp electrophysiology method; type: cell-based
# [17] = target: Transient receptor potential cation channel subfamily M member 7 (Mus musculus) (UniProt Q923J1); assay: Inhibition of mouse FLAG-tagged TRPM7 expressed in HEK293 cells assessed as reduction in BAPTA-induced intracellular calcium flux at 0.1 to 2 uM by whole cell patch clamp electrophysiology method; type: cell-based; details: TDE = time-dependent effect
# Chain of Transient receptor potential cation channel subfamily M member 7 (Mus musculus) (Q923J1 whole entry): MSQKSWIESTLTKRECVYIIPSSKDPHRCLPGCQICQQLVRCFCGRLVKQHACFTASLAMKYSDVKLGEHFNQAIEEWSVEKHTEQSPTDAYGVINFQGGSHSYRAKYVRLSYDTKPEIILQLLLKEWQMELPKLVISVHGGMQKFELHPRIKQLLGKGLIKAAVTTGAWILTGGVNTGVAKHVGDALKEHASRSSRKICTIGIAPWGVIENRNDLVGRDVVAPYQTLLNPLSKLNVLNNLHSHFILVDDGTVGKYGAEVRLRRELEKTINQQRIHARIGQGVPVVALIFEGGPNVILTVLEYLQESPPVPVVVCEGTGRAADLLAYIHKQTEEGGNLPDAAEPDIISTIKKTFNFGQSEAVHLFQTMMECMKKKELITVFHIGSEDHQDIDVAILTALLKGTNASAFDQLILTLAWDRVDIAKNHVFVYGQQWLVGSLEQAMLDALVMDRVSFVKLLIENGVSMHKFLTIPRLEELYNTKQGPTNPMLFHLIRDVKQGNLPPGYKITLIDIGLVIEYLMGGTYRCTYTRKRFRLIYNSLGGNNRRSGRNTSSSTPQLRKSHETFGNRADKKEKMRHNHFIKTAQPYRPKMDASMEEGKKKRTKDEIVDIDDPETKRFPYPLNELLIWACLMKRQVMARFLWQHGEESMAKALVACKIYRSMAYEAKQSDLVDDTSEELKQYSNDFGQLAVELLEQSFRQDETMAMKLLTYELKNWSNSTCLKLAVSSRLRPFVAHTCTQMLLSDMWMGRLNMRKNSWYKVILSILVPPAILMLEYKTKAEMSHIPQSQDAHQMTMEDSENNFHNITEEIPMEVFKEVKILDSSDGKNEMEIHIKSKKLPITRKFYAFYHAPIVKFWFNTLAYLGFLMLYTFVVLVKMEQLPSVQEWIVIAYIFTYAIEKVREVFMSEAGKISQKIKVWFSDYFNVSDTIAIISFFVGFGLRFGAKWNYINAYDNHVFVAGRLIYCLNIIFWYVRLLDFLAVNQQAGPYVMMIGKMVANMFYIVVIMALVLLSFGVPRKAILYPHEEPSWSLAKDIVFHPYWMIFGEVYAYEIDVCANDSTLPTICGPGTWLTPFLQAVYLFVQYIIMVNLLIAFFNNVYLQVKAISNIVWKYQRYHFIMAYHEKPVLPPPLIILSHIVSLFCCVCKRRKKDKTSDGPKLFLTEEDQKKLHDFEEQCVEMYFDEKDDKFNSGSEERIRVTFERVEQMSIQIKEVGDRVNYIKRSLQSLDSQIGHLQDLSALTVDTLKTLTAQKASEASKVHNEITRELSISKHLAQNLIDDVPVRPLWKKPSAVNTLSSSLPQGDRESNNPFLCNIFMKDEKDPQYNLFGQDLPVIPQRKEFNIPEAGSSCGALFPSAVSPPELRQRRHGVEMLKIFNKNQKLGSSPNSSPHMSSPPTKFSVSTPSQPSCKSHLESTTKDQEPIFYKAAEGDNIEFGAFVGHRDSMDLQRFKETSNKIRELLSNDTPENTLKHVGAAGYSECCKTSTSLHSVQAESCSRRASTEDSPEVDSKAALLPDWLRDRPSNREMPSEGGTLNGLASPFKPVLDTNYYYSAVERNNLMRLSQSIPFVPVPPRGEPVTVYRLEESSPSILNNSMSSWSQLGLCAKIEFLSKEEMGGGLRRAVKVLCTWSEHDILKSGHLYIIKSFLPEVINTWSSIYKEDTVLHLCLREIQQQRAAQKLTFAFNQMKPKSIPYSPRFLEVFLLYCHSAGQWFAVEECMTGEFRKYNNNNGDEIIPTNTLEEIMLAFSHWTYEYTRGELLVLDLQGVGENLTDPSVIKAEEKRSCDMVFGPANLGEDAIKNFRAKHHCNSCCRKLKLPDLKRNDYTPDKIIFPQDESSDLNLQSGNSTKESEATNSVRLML
# Procedure, shortened: (§4)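 Mouse FLAG-TRPM7 in HEK293 cells, induced with tetracycline for 19–22 h and incubated with 100 nM–2 μM compound in culture medium from 15 min (maximum 60 min) before patching. Pipette was K-glutamate with 10 mM K-BAPTA. Ramps ran −100 to +100 mV, 0.5 Hz. Current at +80 mV and 200 s was normalized, and IC50 came from a fit.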
# [18] = target: Transient receptor potential cation channel subfamily M member 7 (Mus musculus, UniProt Q923J1); assay: Inhibition of mouse FLAG-tagged TRPM7 expressed in HEK293 cells assessed as reduction in BAPTA-induced intracellular calcium flux after 15 to 60 mins by whole cell patch clamp electrophysiology method; type: cell-based; procedure, shortened: as §4
# Chain of Transient receptor potential cation channel subfamily M member 7 (Q923J1 whole entry): as above
# [19] = target: ORAI1/STIM1 (Homo sapiens) (UniProt Q96D31+Q13586); assay: Inhibition of EGFP-tagged Orai1/STIM1 (unknown origin) expressed in HEK293 cells assessed as reduction in BAPTA-induced calcium release activated calcium channel currents at 2 uM after 30 to 60 mins by whole cell patch clamp method; type: cell-based
# Procedure, shortened: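 HEK293 cells stably expressing STIM1 and transiently transfected with CRACM1 (Orai1)-IRES-EGFP, recorded 24–48 h after transfection and picked by EGFP. Cells were exposed for 30–60 min. External solution held 10 mM CaCl2 (NaCl/TEA-based, pH 7.2). Pipette was Cs-glutamate with 20 mM Cs-BAPTA and 20 μM IP3. Ramps ran −150 to +150 mV over 50 ms at 0.5 Hz, read at −80 mV.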
# [20] = target: Transient receptor potential cation channel subfamily M member 4 (Homo sapiens) (UniProt Q8TD43); assay: Inhibition of TRPM4 in human Jurkat T cells assessed as reduction in intracellular calcium flux at 500 nM within 60 mins by whole cell patch clamp electrophysiology method; type: cell-based
# Procedure, shortened: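 Endogenous TRPM4-like currents in Jurkat T cells, preincubated in standard external solution and recorded within 60 min. Pipette was Cs-glutamate with intracellular Ca2+ clamped to 2 μM. Ramps ran −100 to +100 mV over 50 ms at 0.5 Hz, and current was normalized and plotted against time.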
# [21] = target: Transient receptor potential cation channel subfamily V member 1 (Rattus norvegicus) (UniProt O35433); assay: Inhibition of TRPV1 in rat INS-1 cells assessed as reduction in intracellular calcium flux at 500 nM measured within 60 mins by whole cell patch clamp method; type: cell-based
# Chain of Transient receptor potential cation channel subfamily V member 1 (Rattus norvegicus) (O35433 whole entry): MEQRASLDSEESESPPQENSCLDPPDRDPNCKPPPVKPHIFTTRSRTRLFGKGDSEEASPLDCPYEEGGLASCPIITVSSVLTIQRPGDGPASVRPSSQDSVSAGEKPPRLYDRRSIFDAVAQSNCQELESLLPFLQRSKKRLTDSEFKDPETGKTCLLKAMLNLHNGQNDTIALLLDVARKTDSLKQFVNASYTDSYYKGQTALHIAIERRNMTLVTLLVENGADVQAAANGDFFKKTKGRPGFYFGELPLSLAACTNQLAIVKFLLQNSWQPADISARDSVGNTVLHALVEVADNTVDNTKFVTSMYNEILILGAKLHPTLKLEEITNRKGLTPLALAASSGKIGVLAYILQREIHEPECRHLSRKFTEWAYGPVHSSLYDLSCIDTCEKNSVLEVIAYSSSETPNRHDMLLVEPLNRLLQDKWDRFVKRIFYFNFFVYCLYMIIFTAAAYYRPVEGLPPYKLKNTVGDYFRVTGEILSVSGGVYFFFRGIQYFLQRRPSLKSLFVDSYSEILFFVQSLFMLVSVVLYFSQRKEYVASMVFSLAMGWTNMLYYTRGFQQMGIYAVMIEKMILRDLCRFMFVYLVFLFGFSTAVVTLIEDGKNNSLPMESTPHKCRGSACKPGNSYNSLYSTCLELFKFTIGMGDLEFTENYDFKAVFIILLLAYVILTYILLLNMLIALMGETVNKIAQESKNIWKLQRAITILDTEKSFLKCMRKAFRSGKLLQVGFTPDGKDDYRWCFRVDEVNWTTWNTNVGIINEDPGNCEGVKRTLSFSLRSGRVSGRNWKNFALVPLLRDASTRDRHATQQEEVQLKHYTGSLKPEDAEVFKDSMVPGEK
# Procedure, shortened: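 Endogenous TRPV1-like currents in INS-1 cells, preincubated in external solution and recorded within 60 min. Pipette was Cs-glutamate with Ca2+ unbuffered. Current was activated by 10 μM capsaicin in the bath. Ramps ran −100 to +100 mV, 50 ms, 0.5 Hz.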
# [22] = target: Transient receptor potential cation channel subfamily M member 2 (Rattus norvegicus, UniProt E9PTA2); assay: Inhibition of TRPM2 in rat INS-1 cells assessed as reduction in ADPR-induced intracellular calcium flux measured after 60 mins by whole cell patch clamp electrophysiology method; type: cell-based
# Procedure, shortened: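 Whole-cell TRPM2 currents in INS-1 cells at 21–25 °C. Pipette was Cs-glutamate with ADPR and no Ca2+ chelator. Compound (10 nM–2 μM) in external Ringer's, recorded within the first 60 min of incubation. Ramps ran −100 to +100 mV, 50 ms, 0.5 Hz. Current at −80 mV and 50 s was normalized to control, and IC50 came from a dose–response fit.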
# INS1 [23] = assay: Cytotoxicity against rat INS-1 cells assessed as granule formation; type: cell-based
# Procedure, shortened: (§5)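 INS-1 cells (RPMI, 10% FBS, 37 °C, 5% CO2) kept under continual scalaradial exposure in standard external solution during whole-cell patching. Cells were scored by eye for rounding, granule formation and blebbing over at least 1 h.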
# INS1 [24] = assay: Cytotoxicity against rat INS-1 cells assessed as cell rounding; type: cell-based; procedure, shortened: as §5
# INS1 [25] = assay: Cytotoxicity against rat INS-1 cells assessed as cell blebbing; type: cell-based; procedure, shortened: as §5
# INS1 [26] = assay: Cytotoxicity against rat INS-1 cells at 500 nM measured for 1 hr; type: cell-based; details: ins1, 1 h, 0.5 µM; procedure, shortened: as §5
# Phospholipase A2 = target: T2, Phospholipase A2 (Apis mellifera, UniProt P00630); assay: Inhibition of bee venom PLA2
# T2 sequence (P00630 whole entry): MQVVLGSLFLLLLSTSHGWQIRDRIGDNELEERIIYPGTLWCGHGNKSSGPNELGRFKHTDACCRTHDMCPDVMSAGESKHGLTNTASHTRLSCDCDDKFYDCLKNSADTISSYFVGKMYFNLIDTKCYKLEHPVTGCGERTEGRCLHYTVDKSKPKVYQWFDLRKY
# [27] = Inhibition of recombinant human sPLA2 using [1-14C]oleate-labelled autoclaved Escherichia coli as substrate measured after 15 mins
# [28] = target: T1, Transient receptor potential cation channel subfamily M member 2; assay: Inhibition of human FLAG-tagged TRPM2 expressed in HEK293 cells assessed as reduction in ADPR-induced intracellular […] at 20 to 200 nM measured after 60 mins by whole cell patch clamp electrophysiology method; type: cell-based; procedure, shortened: as §3
# HEK293 [29] = assay: Cytotoxicity against HEK293 cells assessed as effect on cell viability at 200 nM; type: cell-based; details: human, hek293, 0.2 µM
# Procedure, shortened: (§6)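 Tetracycline-induced human TRPM2-HEK293 cells preincubated 60 min with compound in serum-containing medium, then moved to standard external Ringer's with compound still present for whole-cell recording ([…] internal). Cells scored by eye for rounding, granule formation and blebbing.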
# HEK293 [30] = assay: Cytotoxicity against HEK293 cells assessed as cell rounding at 200 nM; type: cell-based; details: human, hek293, 0.2 µM; procedure, shortened: as §6
# HEK293 [31] = assay: Cytotoxicity against HEK293 cells assessed as granule formation at 200 nM; type: cell-based; details: human, hek293, 0.2 µM; procedure, shortened: as §6
# HEK293 [32] = assay: Cytotoxicity against HEK293 cells assessed as cell blebbing at 200 nM; type: cell-based; details: human, hek293, 0.2 µM; procedure, shortened: as §6
# T1 sequence (O94759 whole entry): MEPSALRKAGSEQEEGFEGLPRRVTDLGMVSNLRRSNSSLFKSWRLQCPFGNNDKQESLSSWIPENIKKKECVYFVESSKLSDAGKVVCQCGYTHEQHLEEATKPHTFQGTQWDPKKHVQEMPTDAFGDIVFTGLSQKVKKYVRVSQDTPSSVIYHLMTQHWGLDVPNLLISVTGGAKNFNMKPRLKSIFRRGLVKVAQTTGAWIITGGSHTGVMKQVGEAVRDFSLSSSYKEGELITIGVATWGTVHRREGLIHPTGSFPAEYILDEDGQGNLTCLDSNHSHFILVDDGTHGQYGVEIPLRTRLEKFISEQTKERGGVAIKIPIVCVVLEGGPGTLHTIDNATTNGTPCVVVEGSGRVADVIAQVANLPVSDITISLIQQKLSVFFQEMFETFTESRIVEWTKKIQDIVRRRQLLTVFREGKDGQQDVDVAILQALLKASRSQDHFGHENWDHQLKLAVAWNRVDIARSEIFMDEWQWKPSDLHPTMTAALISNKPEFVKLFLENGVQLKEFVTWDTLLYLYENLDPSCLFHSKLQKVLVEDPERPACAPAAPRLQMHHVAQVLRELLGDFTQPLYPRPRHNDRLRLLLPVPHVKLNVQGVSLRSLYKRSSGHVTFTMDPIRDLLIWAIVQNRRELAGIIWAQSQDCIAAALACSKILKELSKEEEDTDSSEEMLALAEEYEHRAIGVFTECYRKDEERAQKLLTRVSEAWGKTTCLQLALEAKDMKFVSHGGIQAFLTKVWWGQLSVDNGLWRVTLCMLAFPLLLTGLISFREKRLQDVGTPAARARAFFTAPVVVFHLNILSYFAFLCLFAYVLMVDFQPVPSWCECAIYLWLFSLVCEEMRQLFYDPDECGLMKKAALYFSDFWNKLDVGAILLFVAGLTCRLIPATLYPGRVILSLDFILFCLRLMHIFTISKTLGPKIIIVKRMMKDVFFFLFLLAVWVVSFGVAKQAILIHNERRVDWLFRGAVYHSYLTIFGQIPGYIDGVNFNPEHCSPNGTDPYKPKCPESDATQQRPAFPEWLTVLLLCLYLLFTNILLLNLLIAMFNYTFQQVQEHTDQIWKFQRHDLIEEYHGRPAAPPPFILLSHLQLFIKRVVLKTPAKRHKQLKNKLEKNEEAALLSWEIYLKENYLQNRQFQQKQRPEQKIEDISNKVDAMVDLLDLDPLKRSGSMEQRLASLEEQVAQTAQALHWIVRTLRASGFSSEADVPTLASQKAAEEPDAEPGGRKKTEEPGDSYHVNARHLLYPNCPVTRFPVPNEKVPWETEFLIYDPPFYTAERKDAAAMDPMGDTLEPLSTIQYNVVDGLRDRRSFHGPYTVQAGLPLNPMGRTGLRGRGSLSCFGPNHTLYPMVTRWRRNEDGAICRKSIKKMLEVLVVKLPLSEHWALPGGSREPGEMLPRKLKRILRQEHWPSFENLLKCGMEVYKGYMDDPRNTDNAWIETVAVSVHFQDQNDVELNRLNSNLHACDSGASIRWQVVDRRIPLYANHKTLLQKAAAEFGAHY
smiles,measurement,setting,value
O=C(O)CC[C@@H](Cc1ccc(OCc2ccccc2)cc1)NC(=O)CCCCCCc1ccccc1,inhibition,[1],inactive
same,Activity,HEK293 [2],Toxic
O=C1NCCc2c(OCCCCN3CCCCC3)cccc21,IC50,[3],600 nM
same,inhibition,[4],inactive
CCCCCc1ccc(/C=C/C(=O)Nc2ccccc2C(=O)O)cc1,IC50,[5],4500 nM
O=c1[nH]c2ccccc2n1C1CCN(Cc2ccc(-c3nc4cc5[nH]cnc5cc4nc3-c3ccccc3)cc2)CC1,inhibition,[6],inactive
same,Activity,HEK293 [7],Toxic
same,Activity,HEK293 [8],Toxic
same,Activity,HEK293 [9],Toxic
same,Activity,HEK293 [10],Toxic
CN(C)CC(=O)Nc1ccc2[nH]c(=O)c3ccccc3c2c1,IC50,[3],25 nM
same,inhibition,[11],inactive
CCCCCCCCCCCCCCCCOCC(COCC)OP(=O)([O-])OC.[Li+] (stereo not given),inhibition,[12],inactive
same,Activity,HEK293 [13],Toxic
CC(=O)O[C@H]1C[C@@H]2[C@@]3(C)CCCC(C)(C)[C@@H]3CC[C@@]2(C)[C@@H]2CC=C(C=O)[C@H](C=O)[C@@]12C [SCALARADIAL],IC50,[14],210 nM
same,inhibition,[14],Dose-dependent effect
same,inhibition,[15],Tde
same,inhibition,[16],inactive
same,inhibition,[17],Tde
same,IC50,[18],760 nM
same,inhibition,[19],inactive
same,inhibition,[20],inactive
same,inhibition,[21],inactive
same,IC50,[22],330 nM
same,Activity,INS1 [23],Toxic
same,Activity,INS1 [24],Toxic
same,Activity,INS1 [25],Toxic
same,Activity,INS1 [26],Non-Toxic
same,IC50,Phospholipase A2,70 nM
same,IC50,[27],5400 nM
COC[C@H]1OC(=O)c2coc3c2[C@@]1(C)C1=C(C3=O)[C@@H]2CCC(=O)[C@@]2(C)C[C@H]1OC(C)=O [WORTMANNIN],inhibition,[28],inactive
same,Activity,HEK293 [29],Toxic
same,Activity,HEK293 [30],Toxic
same,Activity,HEK293 [31],Toxic
same,Activity,HEK293 [32],Toxic
